The source of these data is ChEMBL document CHEMBL4334439, “Discovery, Optimization, and Target Identification of Novel Potent Broad-Spectrum Antiviral Inhibitors” (J Med Chem, 2019).

In this experiment the test system is Hepatitis C virus. As to the kind of experiment: Antiviral activity against HCV JFH-1 harboring K78E/E2-G451R/NS3-M260K/NS5A-T462I mutant infected in human Huh7.5.1 cells after 2 days by renilla luciferase reporter gene assay. Format: functional, organism-based, Hepacivirus hominis. The following applies: JFH-1, Huh-7.5.1, 48 h. An outline of the steps:
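Renilla luciferase reporter HCVcc (hRluc inserted in NS5A, aa 399/400) came from electroporated Huh7.5.1 supernatant. Virus plus serially diluted compound (top 30 or 6 μM) was added to Huh7.5.1 cells (1×10^4/well) and luminescence read. EC50 is 50% luminescence reduction.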
Background: Reporter assays use an easily measured gene product as a stand-in for the process of interest.

Each structure is given as a SMILES string.

As a reminder, the EC50 is the concentration that produces a half-maximal response. A higher EC50 goes with a less potent agent. Consider `CC(C)OC(=O)[C@H](C)N[P@](=O)(OC[C@H]1O[C@@H](n2ccc(=O)[nH]c2=O)[C@](C)(F)[C@@H]1O)Oc1ccccc1` [SOFOSBUVIR], for which the half-maximal effective concentration (EC50) was determined as 170 nM.
